Assay outcomes (PubChem BioAssay)
TAAR1 ag – human TAAR1 agonism | activation, % at 3 µM | CHO RD-HGA16 TAAR1, Fluo-8 calcium fluorescence; vehicle wells 0%, saturating PEA agonist 100% | AID 624467 | 0.99% of 360,000 active | Q96RJ0;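 active = activation above the mean activation of all test compounds in the run plus 3 SD, cut at about 38% in these data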
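System: CHO-derived RD-HGA16 cells with stable Gα16 and human TAAR1. Times: 17-24 h plating, Fluo-8 75 min 37 °C, 30 min RT. Measured by: calcium-sensitive Fluo-8 signal, excitation 470-495, emission 515-575 nm. Read-out basis: % activation relative to PEA EC100 response. Control set: DMSO and PEA EC100. Repeats: no replicates (n 1).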
TAAR1 antagonist – antagonists of human TAAR1; Q96RJ0; CHO RD-HGA16 TAAR1, Fluo-8 calcium fluorescence, antagonist; inhibition, % at 3 µM; 1.5% of 360,000 active;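 active = inhibition above a per-plate cutoff, the mean inhibition of test compounds on that plate plus 3 SD, cut at about 49% in these data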
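Test system – hTAAR1-expressing CHO RD-HGA16 cells, Gα16-coupled · Reagent – β-PEA at EC80 concentration, post-compound challenge · Compound dosing – 3 µM, single point · Timing – 140 s kinetic read after compound, 140 s after agonist · Detection – Fluo-8 intracellular calcium dye fluorescence, real-time kinetic reads · Control set – DMSO and EC80 PEA controls · Repeats – n of 1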
CHRM1 PAM – potentiates human M1 receptor response to acetylcholine; P11229; AID 588819; 0.088% of 360,000 active; activation, % at 3 µM; CHO-K1 hM1, Fluo-8 calcium fluorescence, ACh EC20; 0% = ACh EC20, 100% = maximal ACh; in the data active = activation above about 19%, passing the limit was not always enough
Target sequence (P11229 whole entry, looked up): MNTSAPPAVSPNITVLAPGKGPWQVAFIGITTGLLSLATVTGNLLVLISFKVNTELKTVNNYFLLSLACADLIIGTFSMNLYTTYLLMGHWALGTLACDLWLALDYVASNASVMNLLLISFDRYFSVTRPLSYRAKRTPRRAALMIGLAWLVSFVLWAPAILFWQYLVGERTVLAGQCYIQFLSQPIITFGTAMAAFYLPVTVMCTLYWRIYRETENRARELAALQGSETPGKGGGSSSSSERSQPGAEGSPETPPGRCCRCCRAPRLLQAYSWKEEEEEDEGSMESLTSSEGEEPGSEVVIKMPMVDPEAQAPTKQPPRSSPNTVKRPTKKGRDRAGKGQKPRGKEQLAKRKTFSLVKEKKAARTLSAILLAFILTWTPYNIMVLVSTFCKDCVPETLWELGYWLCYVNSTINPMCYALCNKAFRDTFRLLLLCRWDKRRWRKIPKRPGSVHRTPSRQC
CHRM1 antagonist – antagonists of human M1 muscarinic receptor; P11229; CHO-K1 hM1, Fluo-8 calcium fluorescence, ACh EC80 antagonist; inhibition, % at 3 µM; 1.3% of 360,000 active; AID 588852;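 active = percent inhibition above its own plate's cutoff, namely the mean of that plate's compound wells plus 3 SD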;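 also: peak over basal fluorescence ratio during 140 s after agonist addition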
CHRM1 agonist – agonists of human M1 muscarinic receptor; activation, % at 3 µM; CHO-K1 hM1, Fluo-8 calcium fluorescence, agonist mode; 0% DMSO, 100% acetylcholine EC100; 0.33% of 360,000 active; P11229;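 active = activation above the run's mean compound activation plus 3 SD, cut at about 16% in these data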;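 also: peak over basal fluorescence ratio within a 140 s kinetic read after compound addition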
Each line names hits and unclear results; the compound was inactive in the other large screens. This is a sample that favours compounds with a hit; in the whole collection about 3.4% have one here.

CCCCCCCCn1c2c(c(=N)c3ccccc31)CCC2	CHRM1 antagonist 47
O=C(CS(=O)CC(=O)N(CC(=O)NC1CCCC1)C1CCCC1)Nc1ccc(F)cc1 (stereo unspecified)	CHRM1 PAM 28
CCOc1ccc(-c2cc(C(=O)N3CCN(c4ccccn4)CC3)c3ccccc3n2)cc1	none
CC(C)CNC(=O)c1cccc(NC(=O)c2ccccc2-c2ccccc2C(=O)O)c1	none
Fc1cccc(Cc2noc(CN3CCN(C4CCc5ccccc5C4)CC3)n2)c1 (stereo unspecified)	CHRM1 antagonist 72
COc1ccc(CNC(=O)c2sc(=O)n(Cc3ccc(C)cc3)c2C)cc1OC	none
COC(=O)[C@@]12C[C@@H](CC(=O)NCC3CCCCC3)C(=O)N(Cc3ccco3)C1=CCC(C)(C)C2	none (no result: CHRM1 PAM, CHRM1 antagonist, CHRM1 agonist)
CC(C)C(O)(C#CCN1CCCC1)c1ccccc1 (stereo unspecified)	CHRM1 antagonist 92
Cc1cccc(OCCC(=O)OCC(=O)Nc2c(C)nn(-c3ccccc3)c2C)c1	none
CCCc1nc2c3ccccc3ccn2c1CC(C)(C)C	none
NC(=O)CC(NC(=O)Cc1ccc(Br)cc1)c1ccc(NC2CCN(Cc3ccccc3)CC2)c([N+](=O)[O-])c1 (stereo unspecified)	CHRM1 antagonist 43
O=C1C2CCCCC2C(=O)N1c1ccc(NC2CCN(Cc3ccccc3)CC2)c([N+](=O)[O-])c1 (stereo unspecified)	CHRM1 antagonist 48
COc1ccc(OC)c(S(=O)(=O)N2CCN(C(=O)c3ccco3)CC2)c1	none
CCOC(=O)C1(C)CCCN1C(=O)c1ccc(OC)cc1 (stereo unspecified)	none
COc1cc([N+](=O)[O-])cc(/C=C2/SC(=S)N(Cc3ccccc3)C2=O)c1O	CHRM1 antagonist 51, CHRM1 agonist 38
COc1cc(/C=N/N2CCCCC2)cc([N+](=O)[O-])c1O	CHRM1 agonist 24.7
CCCN1CCN(CCCNC(=O)c2cc3c(=O)[nH]c4ccccc4c3s2)CC1	CHRM1 agonist 21
Nc1ccn([C@@H]2O[C@H](C(=O)N[C@H](Cc3ccccc3)C(=O)N3CCN(CCO)CC3)[C@@H](O)[C@H]2O)c(=O)n1	none (no result: CHRM1 PAM, CHRM1 antagonist, CHRM1 agonist)
Cc1ccc(NC(=O)CN2CCc3cc4c(cc3C2C)OCCCO4)cc1 (stereo unspecified)	CHRM1 antagonist 53
CC(CN1CCCCC1)OC(=O)c1cccc(F)c1 (stereo unspecified)	none
CC(C(=O)c1ccc(-c2ccccc2)cc1)[n+]1cccc(NC(=O)c2ccccc2)c1 (stereo unspecified)	CHRM1 antagonist 50
NC(Cc1ccccc1)c1csc(NC(=O)c2cccc(OC(F)(F)F)c2)n1 (stereo unspecified)	TAAR1 ag 44.6
COc1ccc(NC(=O)c2ccc(CN3CCN(c4ccccc4)CC3)cc2)cc1	TAAR1 ag 39.9
CCCCN1C(N)=NC[C@@H]1Cc1ccc(O)cc1	none
O=C(O)Cn1cc(C(=S)N2CCOCC2)c2ccccc21	CHRM1 PAM 27
CCCCCCCCN1C(=O)[C@@H](CC(=O)NCc2cccc3ccccc23)C[C@@]2(C(=O)OC)C1=C[C@H](C(C)(C)C)O[C@@H]2C	none (no result: CHRM1 PAM, CHRM1 antagonist, CHRM1 agonist)
COc1cc(C#Cc2c(-c3cncn3C)n(C)c3ccc(-c4ccc(CN5CCOCC5)cc4)cc23)cc(OC)c1	TAAR1 antagonist 56
C[C@@H]1CNCCN1c1ccc(N2CCN(Cc3ccccc3)[C@@H](C)C2)c(C#N)c1	none (no result: CHRM1 PAM, CHRM1 antagonist, CHRM1 agonist)
COc1ccc([C@H]2CC(=O)C=C(c3cccc(OC)c3OC)C2)cc1OC	TAAR1 antagonist 52
O=C(NC1(Cc2ccccc2)CCN(Cc2ccc(-c3ccccc3)cc2)C1=O)c1ccccc1 (stereo unspecified)	TAAR1 antagonist 62, CHRM1 antagonist 37
C#CCNC(=O)C[C@H]1C[C@@]2(C(=O)OC)C(=C[C@H](C(C)(C)C)O[C@@H]2C)N(CCc2ccc(OC)c(OC)c2)C1=O	none (no result: CHRM1 PAM, CHRM1 antagonist, CHRM1 agonist)
Cc1ccc(NC(=O)c2cc(-c3ccco3)on2)cc1C	none
Cc1onc(-c2c(F)cccc2Cl)c1C(=O)Nc1ccc(S(=O)(=O)N2CCOCC2)cc1	none
Cc1[nH]c2ccccc2c1CC(=O)Nc1ccc(N(C)c2cccnc2)c(-c2cccc(Cl)c2)c1	none (no result: CHRM1 PAM, CHRM1 antagonist, CHRM1 agonist)
CC(C)(C)N(CC#CCC1(O)c2ccccc2-c2ccccc21)CCO	none
O=C(NCC(c1ccco1)N1CCc2ccccc2C1)C(=O)Nc1ccccc1 (stereo unspecified)	none
O=c1cccc(-c2ccc3ccccc3c2)o1	none (no result: CHRM1 PAM, CHRM1 antagonist, CHRM1 agonist)
CCN1/C(=C/c2ccc3cc(C)ccc3[n+]2CC)Sc2cc(C)ccc21	CHRM1 antagonist 67.4, CHRM1 agonist 26.3
COC(=O)c1cc2c(c3c4cc(C)ccc4n(S(=O)(=O)c4ccc(OC)cc4)c13)C(=O)N(Cc1ccccc1)C2	none (no result: CHRM1 PAM, CHRM1 antagonist, CHRM1 agonist)
CC(C)n1nnnc1C1c2ccccc2C(=O)N1CCOc1ccccc1 (stereo unspecified)	none (no result: CHRM1 PAM, CHRM1 antagonist, CHRM1 agonist)
O=C(Nc1ccccc1)C1=C[C@H](c2coc3ccccc3c2=O)C[C@H](OCc2ccc(CO)cc2)O1	none
Cc1cnc(C(=O)OCC(=O)c2ccc(Cl)cc2)cn1	none
OC(c1ccccc1)c1nc(-c2cc3ccccc3o2)cs1 (stereo unspecified)	none
c1ccc(CC[C@@H]2CC[C@@H](CCc3ccccc3)N2)cc1	CHRM1 antagonist 32
Cn1c2ccccc2c(=O)c2c(=O)n(C3CCCCCC3)c(C3CCCCC3)nc21	TAAR1 ag 38
CCOC(=O)c1cnn(-c2ccccc2)c1-n1cccc1C(=O)C(=O)Nc1ccc(OC)cc1	CHRM1 PAM 19
CCCCCCOC1(c2ccccc2)OC(=O)c2ccccc21 (stereo unspecified)	none (no result: TAAR1 ag, TAAR1 antagonist)
CC[n+]1c(/C=C/C=C/N(C(C)=O)c2ccccc2)sc2ccccc21	TAAR1 antagonist 102
Cc1nn(Cc2ccc(Cl)c(Cl)c2)c(C)c1NC(=O)c1cc(CC(C)C)on1	CHRM1 antagonist 28.6
NN1C(=O)c2cccc3c(C(=O)O)ccc(c23)C1=O	none
CCN(CC)c1ccc(S(=O)(=O)N2CCOCC2)cc1NC(=O)COC(=O)/C=C/c1ccc(C)o1	TAAR1 antagonist 65
CNc1nc(NCC2CCCCC2)c2sccc2n1	TAAR1 ag 49
CNC(=O)NC(=O)CSc1ccc(S(=O)(=O)N2CCOCC2)cn1	none
CCCCNC(=O)C(NC(=O)c1cnc(C)cn1)C(=O)c1ccccc1 (stereo unspecified)	none (no result: CHRM1 PAM, CHRM1 antagonist, CHRM1 agonist)
CC(=O)Nc1ccc(CNc2nc(NCc3cccs3)nc3ccsc23)cc1	TAAR1 antagonist 49
S=c1[nH]nc(Cc2ccccc2)n1Cc1ccco1	CHRM1 antagonist 92
